In ChEMBL document CHEMBL1141333, “Molecular-targeted antitumor agents. 15. Neolamellarins from the marine sponge Dendrilla nigra inhibit hypoxia-inducible factor-1 activation and secreted vascular endothelial growth factor production in breast tumor cells” (J Nat Prod, 2007):
Calls of active or inactive are those of the source. No cut-off for these calls is given here.

Experiments:
T47D [1] = test: Antiproliferative activity against human T47D cells under normoxic conditions after 48 hrs; type: functional, cell-based
Outline: (§1)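 T47D proliferation/viability measured by Neutral Red; % inhibition = [1 − OD540(treated)/OD540(control)] × 100. Hypoxic exposure was 1% O2 for 16 or 48 h, with compounds at up to 10 μM. Normoxic incubation was 48 h. Compounds were dissolved as 4 mM DMSO stocks.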

T47D [2] = test: Inhibition of HIF1 activation in T47D cells at 10 uM by reporter gene assay; type: cell-based; conditions: Homo sapiens
Outline: (§2)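 Transfected T47D luciferase reporter for HIF-1. HIF-1 was induced either by hypoxia (1% O2) or by 1,10-phenanthroline (10 μM) during compound treatment. Luciferase activity was read out and concentration-response was tested at 1, 3 and 10 μM. Compounds came from 4 mM DMSO stocks. Emetine at 1 μM was the positive control.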

T47D [3] = test: Antiproliferative activity against human T47D cells under hypoxic conditions upto 10 uM after 16 to 48 hrs by neutral red assay; type: functional; outline: as §1
T47D [4] = test: Inhibition of 1,10-phenanthroline-induced HIF1 activation in T47D cells at 10 uM by reporter gene assay; type: cell-based; design: scale not given: the % may be the effect or the level left; conditions: Homo sapiens; outline: as §2
T47D [5] = test: Inhibition of 1,10-phenanthroline-induced VEGF protein level in T47D cells at 10 uM by ELISA; type: functional, Homo sapiens; design: scale not given: the % may be the effect or the level left
Outline: (§3)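 Exponentially grown T47D cells were exposed to compound for 16 h under hypoxia (1% O2) or 1,10-phenanthroline (10 μM). Secreted VEGF in conditioned media was measured by ELISA. Cells were lysed and lysate protein was measured by Micro BCA; VEGF was normalized to lysate protein. Triplicate wells, mean ± SD.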

[6] = Inhibition of HIF1 activation in T47D cells by reporter gene assay; type: cell-based; conditions: Homo sapiens; outline: as §2
T47D [7] = test: Antiproliferative activity against human T47D cells under normoxic conditions at 1 uM after 48 hrs; type: functional; outline: as §1
[8] = Inhibition of 1,10-phenanthroline-induced HIF1 activation in T47D cells by reporter gene assay; type: cell-based; conditions: Homo sapiens; outline: as §2
T47D [9] = test: Inhibition of hypoxia-induced VEGF protein level in T47D cells at 10 uM by ELISA; type: functional, Homo sapiens; design: scale not given: the % may be the effect or the level left; outline: as §3
T47D [10] = test: Antiproliferative activity against human T47D cells under normoxic conditions at 10 uM after 48 hrs; type: functional; outline: as §1
T47D [11] = test: Inhibition of hypoxia-induced VEGF protein level in T47D cells at 3 uM by ELISA; type: functional, cell-based; conditions: Homo sapiens; outline: as §3

SMILES | Activity (T47D [1]) | inhibition (T47D [2]) [%] | Activity (T47D [3]) [%] | Activity (T47D [4]) [%] | Activity (T47D [5]) [%] | IC50 [6] [nM] | Activity (T47D [7]) [%] | IC50 [8] [nM] | Activity (T47D [9]) [%] | Activity (T47D [10]) [%] | Activity (T47D [11])
O=C(Cc1ccc(O)cc1)N1CC(c2ccc(O)cc2)=C(c2ccc(O)cc2)C1=O [NEOLAMELLARIN B] | inactive | 23 | <20 | 42 | – | – | – | – | – | – | –
O=C(C(O)c1ccc(O)cc1)n1cc(-c2ccc(O)cc2)c(-c2ccc(O)cc2)c1 (racemic) [7-(R/S)-HYDROXYLAMELLARIN A] | – | 98 | <20 | – | 33 | 1900 | -8 | 3700 | 87 | 34 | inactive
O=C(Cc1ccc(O)cc1)n1cc(-c2ccc(O)cc2)c(-c2ccc(O)cc2)c1 [NEOLAMELLARIN A] | inactive | 26 | <20 | 58 | – | – | – | – | – | – | –
O=C(Cc1ccc(O)cc1)N1C(=O)C(c2ccc(O)cc2)=C(c2ccc(O)cc2)C1O (stereo unspecified) [5-HYDROXYNEOLAMELLARIN B] | inactive | 22 | <20 | 33 | – | – | – | – | – | – | –
